Values after ≈ are worked out from the molar mass of the structure shown.
Tests used:
[1] = AUC in Sprague-Dawley rat at 5 mg/kg, po after 24 hrs; type: ADME, organism-based; set-up: time < 24 hr, dose 5 mg/kg, route oral; details: in vivo
Summary of the method: (§1)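 Male Sprague-Dawley rats (300−350 g) with jugular vein and/or bile duct cannulas, n = 3 per route; dosed as a solution in PEG-400/ethanol (90/10). The iv dose was 1 mg/kg given as a 0.5 min bolus, with jugular blood sampled from 2 to 1440 min. The po dose was 5 mg/kg after an overnight fast, sampled from 15 to 1440 min. Plasma was taken from EDTA blood.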

[2] = Permeability in human Caco2 cells; type: ADME, cell-based; details: Caco-2, read-out: permeability
[3] = Half life in Sprague-Dawley rat at 1 mg/kg, iv; type: ADME, organism-based; details: in vivo
[4] = Metabolic stability in human liver microsomes assessed as parent compound remaining after 10 mins; type: ADME, microsome; details: read-out: Stability
Summary of the method: (§2)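 Compound at 3 μM was incubated with human or rat liver microsomes, and the percentage of parent compound remaining was measured after 10 min.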

[5] = Aqueous solubility of the compound; type: physicochemical; details: buffer
[6] = Oral bioavailability in Sprague-Dawley rat at 5 mg/kg; type: ADME, organism-based; details: in vivo; summary of the method: as §1
[7] = Volume of distribution at steady state in Sprague-Dawley rat at 1 mg/kg, iv; type: ADME, organism-based; details: in vivo, read-out: Vdss; summary of the method: as §1
MT2 = experiment: Cytotoxicity against human MT2 cells assessed as decrease in cell viability after 3 days […]; type: functional; details: MT2, 72 h
[8] = system: Human immunodeficiency virus 1; experiment: Antiviral activity against ENV pseudotyped CCR5-tropic HIV1 […] infected in human HeLa67 cells after 3 days by luciferase reporter gene assay; type: functional, organism-based; details: Human immunodeficiency virus 1, HeLa67, 72 h
Summary of the method: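 Single-cycle infection with env-deleted, luciferase-reporter HIV-1 pseudotyped with the JRFL (CCR5) envelope, supplied by transfection; viral titers normalized by luminescence without compound. HeLa 67 cells were infected in the presence of compounds given as 3-fold serial dilutions made from 30 mM DMSO stocks.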

[9] = Metabolic stability in rat liver microsomes assessed as parent compound remaining after 10 mins; type: ADME, microsome; details: read-out: Stability; summary of the method: as §2
[10] = Clearance in Sprague-Dawley rat at 1 mg/kg, iv; type: ADME, organism-based; details: in vivo
[11] = Half life in human liver microsomes; type: ADME, microsome
[12] = Half life in rat liver microsomes; type: ADME, microsome

SMILES | AUC at 24 h [1] | Papp [2] | half-life [3] | remaining at 10 min [4] | solubility [5] | bioavailability [6] | Vd [7] | EC50 [8] | remaining at 10 min [9] | clearance [10] | half-life [11] | half-life [12] | CC50 (MT2)
COc1cnc(-n2ccnn2)c2[nH]cc(C(=O)C(=O)N3CCN(C(=O)c4ccccc4)CC3)c12 | 43.5 µM·h | 7.8 ×10⁻⁶ cm/s | 1.6 h | 83% |  | 59% | 0.23 L/kg | 0.07 nM | 82% |  |  |  | 225000 nM
COc1cnc(-c2cnccn2)c2[nH]cc(C(=O)C(=O)N3CCN(C(=O)c4ccccn4)CC3)c12 | 14.6 µM·h |  | 4 h | 100% |  | 85% | 1.9 L/kg | 0.11 nM | 27% |  | > 1.67 h |  | > 300000 nM
CCNC(=O)c1ncn(-c2ncc(OC)c3c(C(=O)C(=O)N4CCN(C(=O)c5ccccc5)CC4)c[nH]c23)n1 |  | < 1.5 ×10⁻⁶ cm/s |  | 97% | 58 µg/mL (≈ 109 µM) |  |  | 0.14 nM | 100% |  |  |  | > 300000 nM
COc1cnc(-n2cnc(N3CCOCC3)n2)c2[nH]cc(C(=O)C(=O)N3CCN(C(=O)c4ccccc4)CC3)c12 | 13 µM·h | 5.8 ×10⁻⁶ cm/s | 1.5 h | 64% |  | 52% | 0.26 L/kg | 0.07 nM | 89% | 6.1 mL/min/kg |  |  | 203000 nM
COc1cnc(-c2cnccn2)c2[nH]cc(C(=O)C(=O)N3CCN(C(=O)c4ccccn4)[C@H](C)C3)c12 | 7.8 µM·h | 12.5 ×10⁻⁶ cm/s | 2.4 h | 95% |  | 61% | 1.1 L/kg | 0.4 nM | 80% | 8.8 mL/min/kg |  |  | > 300000 nM
O=C(C(=O)N1CCN(C(=O)c2ccccc2)CC1)c1c[nH]c2ccccc12 |  | > 10 ×10⁻⁶ cm/s |  |  |  |  |  |  |  |  | > 1.67 h | > 1.67 h | 
COCc1ncn(-c2ncc(OC)c3c(C(=O)C(=O)N4CCN(C(=O)c5ccccc5)CC4)c[nH]c23)n1 |  | < 1.5 ×10⁻⁶ cm/s |  | 97% |  |  |  | 0.09 nM | 95% |  |  |  | > 300000 nM
COc1cnc(-c2cncnc2)c2[nH]cc(C(=O)C(=O)N3CCN(C(=O)c4ccccc4)CC3)c12 |  | 1.5 to 4.9 ×10⁻⁶ cm/s |  |  |  |  |  | 0.51 nM |  |  | > 1.67 h | > 1.67 h | > 300000 nM
CCN(CC)CCNc1ncn(-c2ncc(OC)c3c(C(=O)C(=O)N4CCN(C(=O)c5ccccc5)CC4)c[nH]c23)n1 |  | < 1.5 ×10⁻⁶ cm/s |  | 87% |  |  |  | 1.04 nM | 100% |  |  |  | > 300000 nM
COc1cnc(-n2cc(F)cn2)c2[nH]cc(C(=O)C(=O)N3CCN(C(=O)c4ccccc4)CC3)c12 |  | 19.5 ×10⁻⁶ cm/s |  | 77% |  |  |  | 0.03 nM | 83% |  |  |  | 75000 nM
COc1cnc(-c2cncc(=O)[nH]2)c2[nH]cc(C(=O)C(=O)N3CCN(C(=O)c4ccccc4)CC3)c12 | 0.13 µM·h | 6.6 ×10⁻⁶ cm/s | 0.8 h | 100% |  | 0.43% | 0.18 L/kg | 0.21 nM | 100% | 5.6 mL/min/kg | > 1.67 h |  | > 300000 nM

Continued, in another order:

AUC at 24 h [1] | Papp [2] | half-life [3] | remaining at 10 min [4] | solubility [5] | bioavailability [6] | Vd [7] | EC50 [8] | remaining at 10 min [9] | clearance [10] | half-life [11] | half-life [12] | SMILES | CC50 (MT2)
15.7 µM·h | 26 ×10⁻⁶ cm/s | 0.9 h | 80% | 17 µg/mL (≈ 36 µM) | 43.7% | 0.23 L/kg | 0.05 nM | 100% |  |  |  | COc1cnc(-n2ccc(C)n2)c2[nH]cc(C(=O)C(=O)N3CCN(C(=O)c4ccccc4)CC3)c12 | 130000 to 154000 nM
254 µM·h | 26.1 ×10⁻⁶ cm/s | 3.3 h | 100% |  | 86% | 0.12 L/kg | 0.05 nM | 94% | 0.7 mL/min/kg |  |  | CCc1ncn(-c2ncc(OC)c3c(C(=O)C(=O)N4CCN(C(=O)c5ccccc5)CC4)c[nH]c23)n1 | 90000 nM
25.6 µM·h | < 1.5 ×10⁻⁶ cm/s | 1.8 h |  |  | 77.1% | 0.48 L/kg | 0.58 nM |  | 5.6 mL/min/kg | > 1.67 h | > 1.67 h | COc1cnc(-n2cccn2)c2[nH]cc(C(=O)C(=O)N3CCN(C(=O)c4ccccc4)CC3)c12 | 288000 nM
13.2 µM·h | 20 ×10⁻⁶ cm/s | 0.56 h | 72% | 69 µg/mL (≈ 142 µM) | 72.8% | 0.47 L/kg | 0.16 nM | 78% |  |  |  | COc1cnc(-n2ccc(C)n2)c2[nH]cc(C(=O)C(=O)N3CCN(C(=O)c4ccccc4)[C@H](C)C3)c12 | 142000 nM
88 µM·h | 12.8 ×10⁻⁶ cm/s | 3 h | 94% |  | 104% | 0.34 L/kg | 0.18 nM | 98% |  |  |  | COc1cnc(-n2cnc(C)n2)c2[nH]cc(C(=O)C(=O)N3CCN(C(=O)c4ccccc4)[C@H](C)C3)c12 | > 300000 nM
82 µM·h | 31.5 ×10⁻⁶ cm/s | 3 h | 84% |  | 88.4% | 0.2 L/kg | 0.08 nM | 90% |  |  |  | CCc1ncn(-c2ncc(OC)c3c(C(=O)C(=O)N4CCN(C(=O)c5ccccc5)[C@H](C)C4)c[nH]c23)n1 | 281000 nM
1.99 µM·h |  | 2.9 h | 81% |  | 19% | 1.1 L/kg | 0.14 nM | 90% |  |  |  | COc1cnc(-n2ccc(CO)n2)c2[nH]cc(C(=O)C(=O)N3CCN(C(=O)c4ccccc4)[C@H](C)C3)c12 | > 300000 nM
34.8 µM·h | 22.4 ×10⁻⁶ cm/s | 1.4 h | 74% |  | 65.5% | 0.29 L/kg | 0.13 nM | 76% | 4.3 mL/min/kg |  |  | COc1cnc(-n2cc(C)nn2)c2[nH]cc(C(=O)C(=O)N3CCN(C(=O)c4ccccc4)[C@H](C)C3)c12 | 124000 nM
 | 1.5 to 4.1 ×10⁻⁶ cm/s |  | 100% |  |  |  | 0.27 nM | 100% |  |  |  | COc1cnc(-n2ccc(CN(C)C)n2)c2[nH]cc(C(=O)C(=O)N3CCN(C(=O)c4ccccc4)CC3)c12 | > 150000 nM
8.6 µM·h | 14.3 ×10⁻⁶ cm/s | 0.7 h | 83% |  | 59% | 0.49 L/kg | 0.08 nM | 78% | 12 mL/min/kg |  |  | COc1cnc(-n2ccnn2)c2[nH]cc(C(=O)C(=O)N3CCN(C(=O)c4ccccc4)[C@H](C)C3)c12 | > 150000 nM
 | 2.2 ×10⁻⁶ cm/s |  |  |  |  |  | 0.09 nM |  |  | 1.67 h | 1.67 h | COCc1ncn(-c2ncc(OC)c3c(C(=O)C(=O)N4CCN(C(=O)c5ccccc5)[C@H](C)C4)c[nH]c23)n1 | > 300000 nM
0.03 µM·h | < 1.5 ×10⁻⁶ cm/s | 0.5 h | 98% |  | 0.8% | 0.4 L/kg | 0.04 nM | 99% | 57 mL/min/kg |  |  | COc1cnc(-n2ccc(N)n2)c2[nH]cc(C(=O)C(=O)N3CCN(C(=O)c4ccccc4)CC3)c12 | > 150000 nM
